Experimental data reported in the M2OR odorant receptor database.

system: T1, O5AN1; settings: stereoisomer not certain
T1 sequence (whole entry): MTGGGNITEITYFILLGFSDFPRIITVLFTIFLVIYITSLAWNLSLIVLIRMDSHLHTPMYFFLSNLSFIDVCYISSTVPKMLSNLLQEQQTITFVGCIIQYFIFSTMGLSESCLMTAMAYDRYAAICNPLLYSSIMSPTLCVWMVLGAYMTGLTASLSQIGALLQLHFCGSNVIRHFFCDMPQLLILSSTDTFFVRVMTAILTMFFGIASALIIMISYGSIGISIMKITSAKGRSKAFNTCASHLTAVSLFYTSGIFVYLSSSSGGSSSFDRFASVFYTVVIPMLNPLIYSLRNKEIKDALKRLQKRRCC
Summary of the method: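 Values were gathered from published papers (main text and supplementary material), with extra details requested from the original authors when needed, and checked for typos and inconsistencies. Each receptor–molecule pair is called responsive (active) if the original authors judged the measured signal statistically different from baseline, and non-responsive (inactive) otherwise. Assay methods varied by source, often transient mammalian cell-line luciferase assays. Recorded details include cell line, G-protein, co-transfected protein and tags.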

**Q.** How did the “odorant receptor agonist call” value turn out when CC(=O)c1cc(C(C)(C)C)cc2c1CCC2(C)C was run?
**A.** inactive

**Q.** For Cc1c([N+](=O)[O-])c(C)c([N+](=O)[O-])c(C(C)(C)C)c1[N+](=O)[O-], which “odorant receptor agonist call” value is on record?
**A.** active

**Q.** How did the “odorant receptor agonist call” value turn out when CC(=O)c1cc2c(cc1C)C(C)(C)C(C)CC2(C)C (stereo not drawn) was run?
**A.** inactive
